Assay results: ChEMBL document CHEMBL4425094, “Novel Benzo[a]quinolizidine Analogs Induce Cancer Cell Death through Paraptosis and Apoptosis” (J Med Chem, 2016)
Active and inactive are the calls of the source. The rule behind the calls is not given here.

Tests used:
HeLa = test: Cytotoxicity against human HeLa cells assessed as cell growth inhibition after 24 hrs by MTT assay; format: functional, cell-based
Method in brief: (§1)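 Cells seeded 24 h in RPMI 1640 + 10% FBS. RWPE-1 was kept in K-SFM with bovine pituitary extract and EGF. Cells then exposed to compounds for 24 h at 37 °C, 5% CO2, with DMSO vehicle and docetaxel as positive control. MTT added for 4 h, absorbance read at 570 nm. Triplicate runs, IC50 reported as mean of three experiments.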

DU-145 = test: Cytotoxicity against human DU145 cells assessed as cell growth inhibition after 24 hrs by MTT assay; format: functional, cell-based; conditions: DU-145, 24 h; method in brief: as §1
PC-3 [1] = test: Cytotoxicity against human PC3 cells assessed as cell growth inhibition after 24 hrs by MTT assay; format: functional, cell-based; conditions: PC-3, 24 h; method in brief: as §1
PC-3 [2] = test: Induction of morphological changes in human PC3 cells assessed as formation of massive cytoplasmic vacuoles at 1 uM after 12 hrs by confocal microscopic analysis; format: functional, cell-based
MDA-MB-231 = test: Cytotoxicity against human MDA-MB-231 cells assessed as cell growth inhibition after 24 hrs by MTT assay; format: functional, cell-based; conditions: MDA-MB-231, 24 h; method in brief: as §1
K562 = test: Cytotoxicity against human K562 cells assessed as cell growth inhibition after 24 hrs by MTT assay; format: functional, cell-based; conditions: K562, 24 h; method in brief: as §1
MCF7 = test: Cytotoxicity against human MCF7 cells assessed as cell growth inhibition after 24 hrs by MTT assay; format: functional, cell-based; conditions: MCF7, 24 h; method in brief: as §1
RWPE-1 = test: Cytotoxicity against human RWPE1 cells assessed as cell growth inhibition after 24 hrs by MTT assay; format: cell-based; conditions: RWPE-1, 24 h; method in brief: as §1

Row | Compound | IC50 (HeLa) | IC50 (DU-145) | IC50 (PC-3 [1]) | Activity (PC-3 [2]) | IC50 (MDA-MB-231) | IC50 (K562) | IC50 (MCF7) | IC50 (RWPE-1)
1 | C[C@@H]1C[C@@H](O)C[C@H]2c3cc(OCc4ccc(Br)cc4)c(OCc4ccc(Br)cc4)cc3CCN12 | 1.16 µM | 2.58 µM | 1.24 µM | Active | 0.88 µM | 1.22 µM | 1.29 µM | –
2 | C[C@@H]1C[C@@](C)(O)C[C@H]2c3cc(OCc4cc(C(F)(F)F)cc(C(F)(F)F)c4)c(OCc4cc(C(F)(F)F)cc(C(F)(F)F)c4)cc3CCN12 | 1.21 µM | 2.24 µM | 0.61 µM | Active | 0.53 µM | 1.84 µM | 0.81 µM | 2.57 µM
3 | C[C@@H]1C[C@@H](O)C[C@H]2c3cc(OCc4cccc(F)c4)c(OCc4cccc(F)c4)cc3CCN12 | 1.73 µM | 3.85 µM | 0.82 µM | Active | 0.58 µM | 1.42 µM | 0.49 µM | 1.49 µM
4 | COc1ccc([C@@H]2C[C@@H](O)C[C@H]3c4cc(OCc5cc(C)cc(C)c5)c(OCc5cc(C)cc(C)c5)cc4CCN23)cc1OC | 3.05 µM | 4.53 µM | 1.15 µM | Active | 0.97 µM | 3.95 µM | 1.32 µM | 3.04 µM
5 | C[C@@H]1C[C@H](O)C[C@H]2c3cc(OCc4cc(C(F)(F)F)cc(C(F)(F)F)c4)c(OCc4cc(C(F)(F)F)cc(C(F)(F)F)c4)cc3CCN12 | 2.84 µM | 1.87 µM | 0.68 µM | Active | 0.56 µM | 1.15 µM | 1.87 µM | 2.32 µM
6 | COc1ccc([C@@H]2C[C@H](O)C[C@H]3c4cc(OCc5ccccc5)c(OCc5ccccc5)cc4CCN23)cc1OC | > 20 µM | > 20 µM | > 20 µM | – | > 20 µM | > 20 µM | > 20 µM | > 20 µM
7 | COc1ccc([C@@H]2C[C@H](O)C[C@H]3c4cc(OCc5cc(C)cc(C)c5)c(OCc5cc(C)cc(C)c5)cc4CCN23)cc1OC | > 20 µM | > 20 µM | > 20 µM | – | > 20 µM | > 20 µM | > 20 µM | > 20 µM
8 | Cc1cc(C)cc(COc2cc3c(cc2OCc2cc(C)cc(C)c2)CN(C(=O)OC(C)(C)C)CC3)c1 | > 20 µM | > 20 µM | > 20 µM | – | > 20 µM | > 20 µM | > 20 µM | > 20 µM
9 | C[C@@H]1C[C@@H](O)C[C@H]2c3cc4c(cc3CCN12)OCO4 | > 20 µM | > 20 µM | > 20 µM | – | > 20 µM | > 20 µM | > 20 µM | > 20 µM
10 | COc1cc([C@@H]2CC(=O)C[C@H]3c4cc(OCc5ccccc5)c(OCc5ccccc5)cc4CCN23)cc(OC)c1OC (relative stereo) | > 20 µM | > 20 µM | > 20 µM | – | > 20 µM | > 20 µM | > 20 µM | > 20 µM
11 | O[C@H]1C[C@@H](c2ccc(-c3ccccc3)cc2)N2CCc3cc(OCc4ccccc4)c(OCc4ccccc4)cc3[C@@H]2C1 | > 20 µM | > 20 µM | > 20 µM | – | > 20 µM | > 20 µM | > 20 µM | > 20 µM
12 | C[C@@H]1C[C@@H](O)C[C@H]2c3cc(OCc4ccc(C(C)(C)C)cc4)c(OCc4ccc(C(C)(C)C)cc4)cc3CCN12 | 2.06 µM | 2.22 µM | 3.79 µM | – | 3.25 µM | 2.04 µM | 0.86 µM | 1.91 µM
13 | O[C@H]1C[C@@H](c2ccccc2)N2CCc3cc4c(cc3[C@@H]2C1)OCO4 | > 20 µM | > 20 µM | > 20 µM | – | > 20 µM | > 20 µM | > 20 µM | > 20 µM
14 | CC1(C)CC(=O)C[C@H]2c3cc(OCc4ccccc4)c(OCc4ccccc4)cc3CCN21 | > 20 µM | > 20 µM | > 20 µM | – | > 20 µM | > 20 µM | > 20 µM | > 20 µM
15 | C[C@@H]1CC(=O)C[C@H]2c3cc(OCc4ccc(C(C)(C)C)cc4)c(OCc4ccc(C(C)(C)C)cc4)cc3CCN12 (relative stereo) | > 20 µM | > 20 µM | > 20 µM | – | > 20 µM | > 20 µM | > 20 µM | > 20 µM
16 | CCCCCCCCCCCCCCCCOc1cc2c(cc1OCCCCCCCCCCCCCCCC)[C@@H]1C[C@H](O)C[C@@H](C)N1CC2 | > 20 µM | > 20 µM | > 20 µM | – | > 20 µM | > 20 µM | > 20 µM | > 20 µM

Row | Compound | IC50 (HeLa) | IC50 (DU-145) | IC50 (PC-3 [1]) | Activity (PC-3 [2]) | IC50 (MDA-MB-231) | IC50 (K562) | IC50 (MCF7) | IC50 (RWPE-1)
17 | COc1cc([C@@H]2C[C@H](O)C[C@H]3c4cc(OCc5ccccc5)c(OCc5ccccc5)cc4CCN23)cc(OC)c1OC | > 20 µM | > 20 µM | > 20 µM | – | > 20 µM | > 20 µM | > 20 µM | > 20 µM
18 | O[C@@H]1C[C@@H](c2ccccc2)N2CCc3ccccc3[C@@H]2C1 | > 20 µM | > 20 µM | > 20 µM | – | > 20 µM | > 20 µM | > 20 µM | > 20 µM
19 | CCC[C@@H]1CC(=O)C/C=C(/CC)[C@H]2c3cc(OCc4ccccc4)c(OCc4ccccc4)cc3CCN12 (relative stereo) | > 20 µM | > 20 µM | > 20 µM | – | > 20 µM | > 20 µM | > 20 µM | > 20 µM
20 | O[C@@H]1CCN2CCc3cc(OCc4ccccc4)c(OCc4ccccc4)cc3[C@@H]2C1 (relative stereo) | > 20 µM | > 20 µM | > 20 µM | – | > 20 µM | > 20 µM | > 20 µM | > 20 µM
21 | COc1cc2c(cc1OC)[C@@H]1C[C@@H](O)C[C@@H](c3ccccc3)N1CC2 | > 20 µM | > 20 µM | > 20 µM | – | > 20 µM | > 20 µM | > 20 µM | > 20 µM
22 | COc1ccc([C@@H]2C[C@@H](O)C[C@H]3c4cc(OCc5cc(F)cc(F)c5)c(OCc5cc(F)cc(F)c5)cc4CCN23)cc1OC | 4.67 µM | 3.96 µM | 1.71 µM | – | 1.3 µM | 3.92 µM | 3.52 µM | 2.24 µM
23 | COc1cc2c(cc1OC)[C@@H]1CC(=O)C[C@@H](c3ccccc3)N1CC2 (relative stereo) | > 20 µM | > 20 µM | > 20 µM | – | > 20 µM | > 20 µM | > 20 µM | > 20 µM
24 | CCCCCCOc1cc2c(cc1OCCCCCC)[C@@H]1C[C@H](O)C[C@@H](C)N1CC2 | > 20 µM | > 20 µM | > 20 µM | – | > 20 µM | > 20 µM | > 20 µM | > 20 µM
25 | O[C@@H]1C[C@@H](c2ccccc2)N2CCc3cc(OCc4ccccc4)c(OCc4ccccc4)cc3[C@@H]2C1 | 11.2 µM | 12 µM | 8.37 µM | – | 11.8 µM | 6.96 µM | 20.1 µM | 40 to 86.8 µM
26 | C[C@@H]1C[C@H](O)C[C@H]2c3cc4c(cc3CCN12)OCO4 | > 20 µM | > 20 µM | > 20 µM | – | > 20 µM | > 20 µM | > 20 µM | > 20 µM
27 | O[C@H]1C[C@@H](c2ccccc2)N2CCc3cc(OCc4ccccc4)ccc3[C@@H]2C1 | > 20 µM | > 20 µM | > 20 µM | – | > 20 µM | > 20 µM | > 20 µM | > 20 µM
28 | O[C@@]1(c2ccccc2)C[C@@H](c2ccccc2)N2CCc3cc(OCc4ccccc4)c(OCc4ccccc4)cc3[C@@H]2C1 | > 20 µM | > 20 µM | > 20 µM | – | > 20 µM | > 20 µM | > 20 µM | > 20 µM
29 | CCCCCC[C@@H]1C[C@@H](O)C[C@H]2c3cc(OCc4ccccc4)c(OCc4ccccc4)cc3CCN12 | > 20 µM | > 20 µM | > 20 µM | – | > 20 µM | > 20 µM | > 20 µM | > 20 µM
30 | C[C@]1(O)C[C@@H](c2ccccc2)N2CCc3cc(OCc4ccccc4)c(OCc4ccccc4)cc3[C@@H]2C1 | > 20 µM | > 20 µM | > 20 µM | – | > 20 µM | > 20 µM | > 20 µM | > 20 µM
31 | O[C@H]1C[C@@H](c2ccccc2)N2CCc3ccc(OCc4ccccc4)cc3[C@@H]2C1 | > 20 µM | > 20 µM | > 20 µM | – | > 20 µM | > 20 µM | > 20 µM | > 20 µM
32 | C[C@@H]1C[C@@](C)(O)C[C@H]2c3cc(OCc4ccc(C(C)(C)C)cc4)c(OCc4ccc(C(C)(C)C)cc4)cc3CCN12 | 0.91 µM | 1.46 µM | 1.11 µM | – | 0.98 µM | 1.35 µM | 2.61 µM | 4.03 µM
